This note sets out measurements from ChEMBL document CHEMBL5113456, “2-Aminopyridines with a shortened amino sidechain as potent, selective, and highly permeable human neuronal nitric oxide synthase inhibitors” (Bioorg Med Chem, 2022).

Each structure is given as a SMILES string.

Data set [1] addresses T1, Nitric oxide synthase 3 (Homo sapiens, UniProt P29474).
T1 sequence (P29474 whole entry): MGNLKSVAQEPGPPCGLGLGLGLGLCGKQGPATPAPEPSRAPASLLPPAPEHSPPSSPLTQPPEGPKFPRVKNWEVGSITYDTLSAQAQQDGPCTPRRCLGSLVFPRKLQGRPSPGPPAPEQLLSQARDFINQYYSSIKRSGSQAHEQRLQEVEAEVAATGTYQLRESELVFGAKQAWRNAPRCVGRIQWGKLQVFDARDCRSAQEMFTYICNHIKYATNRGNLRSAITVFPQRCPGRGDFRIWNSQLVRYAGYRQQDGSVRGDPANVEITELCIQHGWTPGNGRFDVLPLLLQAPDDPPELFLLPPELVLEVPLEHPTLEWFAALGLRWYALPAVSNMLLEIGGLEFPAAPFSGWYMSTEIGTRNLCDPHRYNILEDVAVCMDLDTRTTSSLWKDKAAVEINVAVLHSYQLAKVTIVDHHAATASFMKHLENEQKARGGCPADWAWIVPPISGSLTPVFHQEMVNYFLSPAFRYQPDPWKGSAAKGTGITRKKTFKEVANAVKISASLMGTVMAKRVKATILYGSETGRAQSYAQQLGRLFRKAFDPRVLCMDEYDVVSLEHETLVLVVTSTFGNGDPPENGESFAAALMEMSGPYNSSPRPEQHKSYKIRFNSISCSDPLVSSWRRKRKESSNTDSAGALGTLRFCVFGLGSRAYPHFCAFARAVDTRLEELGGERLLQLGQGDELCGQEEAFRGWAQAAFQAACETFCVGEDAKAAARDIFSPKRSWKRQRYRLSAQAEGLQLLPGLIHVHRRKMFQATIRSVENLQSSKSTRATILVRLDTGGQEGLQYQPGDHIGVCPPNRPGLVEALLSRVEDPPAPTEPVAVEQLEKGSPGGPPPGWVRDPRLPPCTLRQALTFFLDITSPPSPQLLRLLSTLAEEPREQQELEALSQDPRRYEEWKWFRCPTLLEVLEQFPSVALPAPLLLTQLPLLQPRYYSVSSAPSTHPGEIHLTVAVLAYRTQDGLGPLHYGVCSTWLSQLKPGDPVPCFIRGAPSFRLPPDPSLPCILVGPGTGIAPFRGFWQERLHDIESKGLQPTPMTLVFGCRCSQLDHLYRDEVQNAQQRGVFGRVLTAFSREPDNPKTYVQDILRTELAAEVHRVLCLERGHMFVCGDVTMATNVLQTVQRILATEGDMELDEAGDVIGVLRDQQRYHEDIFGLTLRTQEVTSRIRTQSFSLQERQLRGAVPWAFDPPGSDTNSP
The experiment in a line: Inhibition of human eNOS using L-arginine as substrate assessed as reduction in NO production in the presence of NADPH by NO-hemoglobin capture assay. The essentials: (§1)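 Ki was obtained from IC50 by the Cheng–Prusoff equation. […] Enzyme was purified human NOS isoform. Assay buffer was 100 mM HEPES, 10% glycerol, pH 7.4–7.5, and stock buffer was 100 mM HEPES, pH 7.4–7.5. Plate reader syringe lines were equilibrated with assay buffer before the run.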

The nature of data set [2]: Effective permeability of compound in PBS buffer at pH 7.4 at 200 uM incubated for 17 hrs by PAMPA-BBB assay. In kind it is ADME. Particulars: read-out: Peff.
In data set [3] the target is Nitric oxide synthase, inducible (Homo sapiens, UniProt P35228). The experiment in a line: Inhibition of human iNOS using L-arginine as substrate assessed as reduction in NO production in the presence of NADPH by NO-hemoglobin capture assay. The essentials: as §1
Chain of Nitric oxide synthase, inducible (P35228 whole entry): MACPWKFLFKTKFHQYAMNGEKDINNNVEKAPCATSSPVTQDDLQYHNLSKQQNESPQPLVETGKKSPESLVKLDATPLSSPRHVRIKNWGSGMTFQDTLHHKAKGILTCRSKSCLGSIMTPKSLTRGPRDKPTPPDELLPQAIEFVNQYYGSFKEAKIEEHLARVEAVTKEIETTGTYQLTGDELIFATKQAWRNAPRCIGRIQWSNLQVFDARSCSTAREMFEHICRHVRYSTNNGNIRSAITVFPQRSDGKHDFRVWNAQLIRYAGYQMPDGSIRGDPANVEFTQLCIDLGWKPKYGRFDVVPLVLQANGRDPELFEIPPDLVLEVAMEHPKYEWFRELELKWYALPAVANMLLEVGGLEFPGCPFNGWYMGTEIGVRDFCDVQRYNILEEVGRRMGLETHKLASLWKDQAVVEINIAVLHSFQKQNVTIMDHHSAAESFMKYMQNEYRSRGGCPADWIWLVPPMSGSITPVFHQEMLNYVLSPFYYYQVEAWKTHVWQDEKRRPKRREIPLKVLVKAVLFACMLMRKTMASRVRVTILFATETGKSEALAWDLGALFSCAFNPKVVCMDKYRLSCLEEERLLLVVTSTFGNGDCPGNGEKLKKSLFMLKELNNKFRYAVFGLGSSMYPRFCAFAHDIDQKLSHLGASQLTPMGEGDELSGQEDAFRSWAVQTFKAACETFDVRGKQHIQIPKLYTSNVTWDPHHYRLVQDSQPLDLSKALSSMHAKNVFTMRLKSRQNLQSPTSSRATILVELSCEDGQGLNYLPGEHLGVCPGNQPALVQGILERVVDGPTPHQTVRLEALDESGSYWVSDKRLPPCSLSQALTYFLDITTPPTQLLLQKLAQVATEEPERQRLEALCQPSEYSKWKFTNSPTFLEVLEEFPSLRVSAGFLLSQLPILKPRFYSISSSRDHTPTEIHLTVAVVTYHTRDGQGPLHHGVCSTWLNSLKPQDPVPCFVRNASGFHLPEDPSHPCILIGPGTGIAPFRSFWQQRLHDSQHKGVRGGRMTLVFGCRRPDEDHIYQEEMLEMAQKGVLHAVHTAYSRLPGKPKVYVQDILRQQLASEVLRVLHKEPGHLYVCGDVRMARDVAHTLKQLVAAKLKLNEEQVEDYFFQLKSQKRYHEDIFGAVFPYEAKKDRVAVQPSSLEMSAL
Data set [4] deals with Nitric oxide synthase 1 (Rattus norvegicus, UniProt P29476).
Chain of Nitric oxide synthase 1 (Rattus norvegicus, UniProt P29476) (P29476 whole entry): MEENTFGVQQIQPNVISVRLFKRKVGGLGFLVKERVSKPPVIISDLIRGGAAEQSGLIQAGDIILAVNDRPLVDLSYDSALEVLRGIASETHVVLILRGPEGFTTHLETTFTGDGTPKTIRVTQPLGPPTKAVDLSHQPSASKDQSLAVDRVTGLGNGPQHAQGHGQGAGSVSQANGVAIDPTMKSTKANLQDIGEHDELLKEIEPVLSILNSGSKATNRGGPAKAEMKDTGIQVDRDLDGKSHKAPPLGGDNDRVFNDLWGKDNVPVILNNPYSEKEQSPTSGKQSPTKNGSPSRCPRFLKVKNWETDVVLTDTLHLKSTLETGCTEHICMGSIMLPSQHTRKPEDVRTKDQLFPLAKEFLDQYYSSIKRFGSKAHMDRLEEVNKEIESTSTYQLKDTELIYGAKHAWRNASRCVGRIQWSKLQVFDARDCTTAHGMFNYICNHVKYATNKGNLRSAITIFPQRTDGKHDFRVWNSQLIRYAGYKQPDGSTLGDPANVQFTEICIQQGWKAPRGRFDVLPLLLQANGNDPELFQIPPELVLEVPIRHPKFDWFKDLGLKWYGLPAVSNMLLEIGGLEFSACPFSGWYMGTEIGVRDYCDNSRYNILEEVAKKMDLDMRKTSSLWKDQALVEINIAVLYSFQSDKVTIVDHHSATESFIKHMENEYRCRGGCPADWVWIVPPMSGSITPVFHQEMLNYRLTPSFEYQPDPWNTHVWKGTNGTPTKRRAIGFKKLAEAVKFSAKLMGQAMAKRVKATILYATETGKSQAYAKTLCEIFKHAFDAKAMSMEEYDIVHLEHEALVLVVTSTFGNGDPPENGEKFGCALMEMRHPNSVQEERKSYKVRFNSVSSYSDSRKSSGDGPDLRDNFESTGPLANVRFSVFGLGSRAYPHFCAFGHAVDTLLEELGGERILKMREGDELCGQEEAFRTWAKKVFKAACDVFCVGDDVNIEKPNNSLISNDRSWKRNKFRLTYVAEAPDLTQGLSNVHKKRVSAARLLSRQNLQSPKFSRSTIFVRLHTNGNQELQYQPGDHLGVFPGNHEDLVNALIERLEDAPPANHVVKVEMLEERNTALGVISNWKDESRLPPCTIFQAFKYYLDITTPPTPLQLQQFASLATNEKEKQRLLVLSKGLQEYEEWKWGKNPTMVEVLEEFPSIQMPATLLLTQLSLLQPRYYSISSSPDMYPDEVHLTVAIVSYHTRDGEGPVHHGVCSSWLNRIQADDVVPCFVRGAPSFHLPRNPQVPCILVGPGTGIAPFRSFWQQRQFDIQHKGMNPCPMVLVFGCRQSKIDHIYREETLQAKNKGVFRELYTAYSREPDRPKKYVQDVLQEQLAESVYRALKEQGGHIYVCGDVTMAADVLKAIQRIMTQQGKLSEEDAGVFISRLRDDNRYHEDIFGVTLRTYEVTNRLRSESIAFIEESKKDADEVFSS
For data set [5], the target named is Nitric oxide synthase 1 (Homo sapiens, UniProt P29475).
Chain of Nitric oxide synthase 1 (Homo sapiens, UniProt P29475) (P29475 whole entry): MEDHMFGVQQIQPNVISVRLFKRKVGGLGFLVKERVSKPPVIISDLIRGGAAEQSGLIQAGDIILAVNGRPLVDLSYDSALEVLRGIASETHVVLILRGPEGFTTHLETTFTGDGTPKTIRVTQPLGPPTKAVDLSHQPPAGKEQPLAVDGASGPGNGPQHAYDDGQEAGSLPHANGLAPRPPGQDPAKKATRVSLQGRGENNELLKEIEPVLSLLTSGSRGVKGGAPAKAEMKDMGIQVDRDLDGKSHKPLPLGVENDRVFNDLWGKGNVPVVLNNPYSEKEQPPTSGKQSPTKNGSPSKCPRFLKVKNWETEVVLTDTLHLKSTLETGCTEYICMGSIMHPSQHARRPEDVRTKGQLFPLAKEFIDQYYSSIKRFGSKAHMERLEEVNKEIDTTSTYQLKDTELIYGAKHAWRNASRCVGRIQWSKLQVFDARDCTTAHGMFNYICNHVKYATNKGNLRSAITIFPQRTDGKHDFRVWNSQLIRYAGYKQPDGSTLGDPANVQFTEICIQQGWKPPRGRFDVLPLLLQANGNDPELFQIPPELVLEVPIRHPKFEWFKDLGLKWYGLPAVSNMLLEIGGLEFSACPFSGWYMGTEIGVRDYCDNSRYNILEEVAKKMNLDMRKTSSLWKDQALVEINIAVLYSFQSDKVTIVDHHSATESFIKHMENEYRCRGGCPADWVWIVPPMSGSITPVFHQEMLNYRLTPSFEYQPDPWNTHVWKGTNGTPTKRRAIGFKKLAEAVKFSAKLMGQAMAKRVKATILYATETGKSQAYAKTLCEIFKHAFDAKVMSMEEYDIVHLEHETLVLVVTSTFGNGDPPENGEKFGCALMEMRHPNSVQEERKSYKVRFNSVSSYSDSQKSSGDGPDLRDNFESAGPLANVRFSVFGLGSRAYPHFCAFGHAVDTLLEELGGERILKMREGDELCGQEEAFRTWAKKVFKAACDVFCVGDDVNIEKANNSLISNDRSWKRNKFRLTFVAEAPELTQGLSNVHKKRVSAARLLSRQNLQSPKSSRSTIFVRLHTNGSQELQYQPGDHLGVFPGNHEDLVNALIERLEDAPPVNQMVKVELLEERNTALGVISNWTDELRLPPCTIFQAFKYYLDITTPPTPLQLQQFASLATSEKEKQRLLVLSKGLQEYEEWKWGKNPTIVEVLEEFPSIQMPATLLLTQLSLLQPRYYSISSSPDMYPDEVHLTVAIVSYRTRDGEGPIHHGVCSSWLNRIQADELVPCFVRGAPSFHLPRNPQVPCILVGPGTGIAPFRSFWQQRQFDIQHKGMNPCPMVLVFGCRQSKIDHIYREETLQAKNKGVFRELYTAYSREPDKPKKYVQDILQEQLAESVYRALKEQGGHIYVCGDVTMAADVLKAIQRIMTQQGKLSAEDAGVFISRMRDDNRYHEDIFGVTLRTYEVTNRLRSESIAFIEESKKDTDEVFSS

For orientation: Ki means a measure of affinity in units of concentration, obtained from inhibition or displacement. For the molecule `Cc1cc(N)nc(C#CCN2CCN(C)CC2)c1`, the Ki in data set [1] was 43.8 µM. Moreover, the Papp at 17 h, 200 µM in data set [2] came to 3.2 ×10⁻⁶ cm/s.

For `Cc1cc(N)nc(C#CCCN(C)C)c1`, the inhibition constant Ki was 29.8 µM in data set [3], 70.5 µM in data set [1], 0.242 µM in data set [4] and 0.327 µM in data set [5]. Moreover, the Papp at 17 h, 200 µM in data set [2] stood at 4.7 ×10⁻⁶ cm/s.

`CNCC#Cc1cc(C)cc(N)n1`: the Ki in data set [1] was 1.92 µM. For the same molecule, the Papp at 17 h, 200 µM in data set [2] worked out at 4.7 ×10⁻⁶ cm/s.

`Cc1cc(N)nc(CCCN2CCC(F)(F)CC2)c1`: the Ki was found to be 6.48 µM in data set [3], 18.6 µM in data set [1], 0.046 µM in data set [4] and 0.048 µM in data set [5]. Further, the Papp at 17 h, 200 µM in data set [2] was found to be 17.3 ×10⁻⁶ cm/s.

Regarding `Cc1cc(N)nc(CCCCN(C)C)c1`, the results for the Ki in data set [3] and in data set [1] were 7.67 µM and 7.35 µM, respectively. In addition, the Papp at 17 h, 200 µM in data set [2] worked out at 2.3 ×10⁻⁶ cm/s.

With `Cc1cc(N)nc(C#CCN2CCC(F)(F)CC2)c1`, the Ki came to 27.4 µM in data set [3], 18.9 µM in data set [1], 1.59 µM in data set [4] and 1.43 µM in data set [5]. Moreover, the Papp at 17 h, 200 µM in data set [2] was determined as 21.1 ×10⁻⁶ cm/s.

For `Cc1cc(N)nc(CCCN(C)C)c1`, in data set [1], the inhibition constant Ki is 3.66 µM. The Papp at 17 h, 200 µM in data set [2] is 2 ×10⁻⁶ cm/s.

For `CNCCCc1cc(C)cc(N)n1`, the inhibition constant (Ki) in data set [1] was 1.47 µM. The Papp at 17 h, 200 µM in data set [2] was found to be 0.96 ×10⁻⁶ cm/s.

With `Cc1cc(N)nc(C#CCN2CC(F)(F)C2)c1`, the Ki is 11.1 µM in data set [3], 5.13 µM in data set [1], 0.465 µM in data set [4] and 0.488 µM in data set [5]. In data set [2], the Papp at 17 h, 200 µM stood at 19.6 ×10⁻⁶ cm/s.

In the case of `Cc1cc(N)nc(CCCN2CCN(C)CC2)c1`, the inhibition constant (Ki) in data set [1] came out at 12.5 µM; in data set [4], 0.056 µM. Moreover, the Papp at 17 h, 200 µM in data set [2] worked out at 2.2 ×10⁻⁶ cm/s.

`Cc1cc(N)nc(CCCN2CC(F)(F)C2)c1`: the Ki in data set [3] turned out to be 4.36 µM; in data set [1], 6.27 µM; in data set [4] it was 0.095 µM; in data set [5], 0.149 µM. Also, the Papp at 17 h, 200 µM in data set [2] worked out at 17.5 ×10⁻⁶ cm/s.
